HSP90 inh: HSP90 inhibitors, primary screen, cell lysate, luminescence | Rabbit reticulocyte lysate, luciferase refolding luminescence, 3 h | inhibition, % at 5.6 µM | hit rate 0.91% among 290,000;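 active means inhibition above the screen-wide mean plus 3 SD, computed separately per campaign, cut at about 16% in these data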;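 further: 0% = DMSO wells and 100% = 60 µM geldanamycin wells; inhibitors lower the luminescence because luciferase stays unfolded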
STAT3 inh: IL-6 driven STAT3 reporter inhibitors, primary screen, U3A cells, luciferase, luminescence, MLSCN library; IL-6 STAT3-luciferase reporter; host cell line lacks STAT1; inhibition, % at 5.5 µM; hit rate 0.89% among 190,000;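 active means inhibition above the mean inhibition across all screened compounds plus 3 SD, cut at about 44% in these data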;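 further: 0% = DMSO only wells and 100% = 100 µM nifuroxazide control wells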
STAT3 act-1: IL-6 driven STAT3 reporter potentiators, primary screen, U3A cells, luciferase, luminescence, MLSCN library; IL-6 STAT3-luciferase reporter; 100% = signal with IL-6 EC80 alone; activation (% of control), % at 5.6 µM; hit rate 0.91% among 190,000; AID 871, 2007;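 active means activation above the screen-wide mean of compound activation plus 3 SD, cut at about 130% in these data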;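 further: 0% = background luminescence of wells with medium and substrate only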
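Material: STAT1-lacking human U3A cells, STAT3 luciferase reporter | Benchmarks: IL-6-only wells as 100% reference | Probe or stimulus: IL-6 (33 ng/mL) | Timing: Compound 1 h, then IL-6 6 h at 37 °C | Detection: Luminescence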
STAT1 blocker: STAT1 signaling inhibitors, primary screen, cell-based, HTS, luciferase reporter; NIH 3T3 STAT1-luciferase reporter, IFN-gamma, luminescence; inhibition, % at 5.5 µM; hit rate 0.35% among 200,000; AID 920, 2007;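 active means inhibition above a set limit, the mean inhibition across all tested compounds plus 3 SD, cut at about 34% in these data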;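 further: 0% = IFN-gamma with DMSO and 100% = IFN-gamma with 300 µM nifuroxazide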
STAT3 act-2: STAT3 reporter potentiators, retest of hits, confirmation, U3A cells, luciferase, luminescence. shares compounds with STAT3 act-1. IL-6 potentiation; U3A cells lack STAT1; 100 means same as IL-6 alone. potentiation (% of control), % at 5.7 µM. hit rate 64% among 1,200;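 active means percent activation of the STAT3 luciferase reporter above a set limit taken from the earlier primary screen, cut at about 130% in these data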;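 further: 0% = background signal of medium plus substrate and 100% = median of IL-6 with DMSO wells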
NFkB act STAT3ct: NF-kB reporter activators in human cells, counter-screen for STAT3 activator project. shares compounds with STAT3 act-1. NF-kappaB reporter activation. activation (% of control), % at 5.7 µM. hit rate 11% among 1,200. AID 1309, 2008; in the data active means activation above about 120%;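 further: reporter induced by TNF-alpha stimulation; 100% = median of stimulated DMSO wells and 0% = no signal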
STAT1 act STAT3c: STAT1 reporter activators, IFN-gamma induced, counter-screen for STAT3 activator project, cell-based, NIH 3T3, luciferase luminescence; shares compounds with STAT3 act-1; NIH 3T3 STAT1-luciferase reporter; activation (% of control), % at 5.7 µM; hit rate 13% among 1,200; AID 1318, 2008;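 active means activation above the solvent-only control well mean plus 3 SD, set per screening run, cut at about 120% in these data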;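 further: 100% = IFN-gamma with DMSO median signal so 100% means no change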
* = called active by the depositor. Most compounds without a hit are left out; they make up all but 2% or so of the library.

Cc1cccc(C2c3[nH]c4ccccc4c3CCN2C(=O)Cc2n[nH]c(C)n2)n1 (configuration not stated) was read as HSP90 inh -2, STAT3 inh -35, STAT3 act-1 137*, STAT1 blocker 7, STAT3 act-2 139*, NFkB act STAT3ct 100 and STAT1 act STAT3c 93.
Screening O=C/C(=C\Nc1ccccn1)c1nc2ccccc2o1 returned HSP90 inh 0, STAT3 inh -66, STAT3 act-1 158*, STAT1 blocker 1, STAT3 act-2 144*, NFkB act STAT3ct 114 and STAT1 act STAT3c 100.
Screening O=C1c2cccc3cccc(c23)C(=O)N1CCc1ccccc1 returned HSP90 inh 3, STAT3 inh -36, STAT3 act-1 147*, STAT1 blocker -26, STAT3 act-2 193*, NFkB act STAT3ct 125* and STAT1 act STAT3c 129*.
For Cc1ccccc1OCc1nc(-c2ccc(Br)o2)no1 the results were HSP90 inh -1, STAT3 inh 12, STAT3 act-1 98 and STAT1 blocker -12.
For Cc1ccc(-c2nc(-c3ccncc3)no2)cc1Cl the results were HSP90 inh 1.
For CC1CN(Cc2ccc(Cl)cc2Cl)CC(C)O1 (configuration not stated) the results were HSP90 inh 0, STAT3 inh -49, STAT3 act-1 142*, STAT1 blocker -14, STAT3 act-2 129, NFkB act STAT3ct 118 and STAT1 act STAT3c 125*.
`Cc1cccc(NC2=C(NC(=O)c3ccccc3)C(=O)c3ccccc3C2=O)c1` gave HSP90 inh 6, STAT3 inh -25, STAT3 act-1 121 and STAT1 blocker -1.
CCc1c(C)nc(N2CCN(c3ccccc3F)CC2)[nH]c1=O was read as HSP90 inh 2.
For CCCc1nnc(N2C(=O)c3cccc4cccc(c34)C2=O)s1 the results were HSP90 inh 0, STAT3 inh -61, STAT3 act-1 160*, STAT1 blocker 7, STAT3 act-2 146*, NFkB act STAT3ct 101 and STAT1 act STAT3c 90.
`CN(Cc1ccccc1)Cc1c[nH]c2ccccc12` gave HSP90 inh -7, STAT3 inh -64, STAT3 act-1 158*, STAT1 blocker -2, STAT3 act-2 141*, NFkB act STAT3ct 102 and STAT1 act STAT3c 95.
COc1ccc(NCC(=O)n2c(C)c(C)c3ccccc32)cc1OC was read as HSP90 inh 8.
CCN(CC)CCNC(=O)c1ccc(NC(=O)Nc2cccc3ccccc23)cc1 was read as HSP90 inh 3.
For NS(=O)(=O)c1ccc(CCNc2nc3c(-c4cccc(F)c4)nnn3c3ccccc23)cc1 the results were HSP90 inh -3, STAT3 inh -40, STAT3 act-1 137*, STAT1 blocker 4, STAT3 act-2 144*, NFkB act STAT3ct 98 and STAT1 act STAT3c 110.
Screening CCc1ccc(N(C(=O)c2csnn2)C(C(=O)NC(C)(C)C)c2ccccn2)cc1 (configuration not stated) returned HSP90 inh -5, STAT3 inh -37, STAT3 act-1 139*, STAT1 blocker -21, STAT3 act-2 135*, NFkB act STAT3ct 116 and STAT1 act STAT3c 120.
For COc1ccc(Br)cc1C(=O)Nc1ccccc1-c1ccccc1 the results were HSP90 inh 0, STAT3 inh -48, STAT3 act-1 138*, STAT1 blocker 4, STAT3 act-2 135*, NFkB act STAT3ct 102 and STAT1 act STAT3c 96.
`COc1ccc(C(=O)/C=C/Nc2ccccn2)c(OC)c1` gave HSP90 inh 4.
`O=C1/C(=C\c2ccco2)SC(=S)N1Cc1ccccc1` gave HSP90 inh -2, STAT3 inh -66, STAT3 act-1 168*, STAT1 blocker 7, STAT3 act-2 157*, NFkB act STAT3ct 100 and STAT1 act STAT3c 98.
Screening FC(F)(F)c1cc(Cl)c2nc(-c3ccccc3)cn2c1 returned HSP90 inh 5, STAT3 inh -73, STAT3 act-1 158*, STAT1 blocker -26, STAT3 act-2 173*, NFkB act STAT3ct 140* and STAT1 act STAT3c 202*.
Screening Cc1cccc(-c2nnn3c2nc(NCCc2ccc(S(N)(=O)=O)cc2)c2ccccc23)c1 returned HSP90 inh 1, STAT3 inh -54, STAT3 act-1 145*, STAT1 blocker 1, STAT3 act-2 155*, NFkB act STAT3ct 102 and STAT1 act STAT3c 112.
O=C1CCCN1CC(=O)N1CCCC(Nc2cccc(F)c2)C1 (configuration not stated) was read as HSP90 inh -2.
Screening N#C/C(=C\c1ccccc1[N+](=O)[O-])c1nc(C2CC2)cs1 returned HSP90 inh -1, STAT3 inh -48, STAT3 act-1 146*, STAT1 blocker -7, STAT3 act-2 154*, NFkB act STAT3ct 106 and STAT1 act STAT3c 110.
Screening Cc1cccc(/C=N/NC(=O)C(C)Nc2cccc3ccccc23)n1 (configuration not stated) returned HSP90 inh 4, STAT3 inh -75, STAT3 act-1 164*, STAT1 blocker -1, STAT3 act-2 139*, NFkB act STAT3ct 94 and STAT1 act STAT3c 97.
For CC(C)Oc1cccc(C(=O)Nc2ccc(N3CCN(S(C)(=O)=O)CC3)cc2)c1 the results were HSP90 inh 5, STAT3 inh 3, STAT3 act-1 101 and STAT1 blocker 2.
ClCc1csc(-c2ccccc2Cl)n1 was read as HSP90 inh 7, STAT3 inh 12, STAT3 act-1 94 and STAT1 blocker -11.
Cc1cc(C)nc(/N=C(\N)Nc2ccc(OCc3ccccc3)cc2)n1 was read as HSP90 inh 1, STAT3 inh 26, STAT3 act-1 81 and STAT1 blocker 4.
For CCc1ccc(OCC(=O)Nc2ccc3[nH]ncc3c2)cc1 the results were HSP90 inh -4.
For O=c1cc(-c2ccccc2)nc2n1Cc1ccccc1-2 the results were HSP90 inh 2, STAT3 inh -66, STAT3 act-1 155*, STAT1 blocker -15, STAT3 act-2 133*, NFkB act STAT3ct 114 and STAT1 act STAT3c 118.
`O=C(NC(=O)N1CCN(c2ccc([N+](=O)[O-])cn2)CC1)c1c(Cl)cccc1Cl` gave HSP90 inh 0.
`c1ccc2c(c1)[nH]c1c(N3CCOCC3)ncnc12` gave HSP90 inh -2, STAT3 inh -41, STAT3 act-1 140*, STAT1 blocker 21, STAT3 act-2 134*, NFkB act STAT3ct 94 and STAT1 act STAT3c 73.
